The values that follow come from article PMC3149845 (The Journal of neuroscience : the official journal of the …, 2011).

Molecules are shown by their SMILES. Residue numbers refer to the chain shown, from its start. Entries after “also recorded” stand apart in the source; their conditions may differ. Peptide text beside a SMILES is read from it.

One assay deals with T1, hTas1R2:S40T+hTas1R3 (Homo sapiens, UniProt Q8TE23, S40T).
T1 sequence (Q8TE23 20-839 S40T): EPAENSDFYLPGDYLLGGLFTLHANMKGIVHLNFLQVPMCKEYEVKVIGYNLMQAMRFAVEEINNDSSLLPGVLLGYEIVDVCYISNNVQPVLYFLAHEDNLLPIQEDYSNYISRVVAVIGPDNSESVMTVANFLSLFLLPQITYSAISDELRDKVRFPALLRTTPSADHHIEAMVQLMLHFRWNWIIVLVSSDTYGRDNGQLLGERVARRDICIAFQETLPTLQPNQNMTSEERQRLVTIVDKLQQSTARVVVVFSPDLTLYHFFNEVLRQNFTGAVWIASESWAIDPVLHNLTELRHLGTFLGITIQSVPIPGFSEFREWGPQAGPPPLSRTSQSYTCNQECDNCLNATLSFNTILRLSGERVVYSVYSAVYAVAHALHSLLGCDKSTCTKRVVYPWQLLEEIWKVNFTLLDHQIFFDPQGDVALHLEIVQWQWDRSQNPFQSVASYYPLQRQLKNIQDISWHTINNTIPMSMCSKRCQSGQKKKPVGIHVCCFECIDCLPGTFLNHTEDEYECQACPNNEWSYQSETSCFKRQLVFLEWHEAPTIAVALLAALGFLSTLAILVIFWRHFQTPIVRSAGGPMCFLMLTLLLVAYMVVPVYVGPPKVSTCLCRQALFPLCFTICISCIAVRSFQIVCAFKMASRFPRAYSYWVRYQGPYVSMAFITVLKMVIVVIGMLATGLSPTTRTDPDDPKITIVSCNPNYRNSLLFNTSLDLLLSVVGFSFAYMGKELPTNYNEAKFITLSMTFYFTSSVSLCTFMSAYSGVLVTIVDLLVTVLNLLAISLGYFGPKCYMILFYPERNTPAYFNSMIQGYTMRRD
T1 sequence (Q7RTX0 21-852 partner): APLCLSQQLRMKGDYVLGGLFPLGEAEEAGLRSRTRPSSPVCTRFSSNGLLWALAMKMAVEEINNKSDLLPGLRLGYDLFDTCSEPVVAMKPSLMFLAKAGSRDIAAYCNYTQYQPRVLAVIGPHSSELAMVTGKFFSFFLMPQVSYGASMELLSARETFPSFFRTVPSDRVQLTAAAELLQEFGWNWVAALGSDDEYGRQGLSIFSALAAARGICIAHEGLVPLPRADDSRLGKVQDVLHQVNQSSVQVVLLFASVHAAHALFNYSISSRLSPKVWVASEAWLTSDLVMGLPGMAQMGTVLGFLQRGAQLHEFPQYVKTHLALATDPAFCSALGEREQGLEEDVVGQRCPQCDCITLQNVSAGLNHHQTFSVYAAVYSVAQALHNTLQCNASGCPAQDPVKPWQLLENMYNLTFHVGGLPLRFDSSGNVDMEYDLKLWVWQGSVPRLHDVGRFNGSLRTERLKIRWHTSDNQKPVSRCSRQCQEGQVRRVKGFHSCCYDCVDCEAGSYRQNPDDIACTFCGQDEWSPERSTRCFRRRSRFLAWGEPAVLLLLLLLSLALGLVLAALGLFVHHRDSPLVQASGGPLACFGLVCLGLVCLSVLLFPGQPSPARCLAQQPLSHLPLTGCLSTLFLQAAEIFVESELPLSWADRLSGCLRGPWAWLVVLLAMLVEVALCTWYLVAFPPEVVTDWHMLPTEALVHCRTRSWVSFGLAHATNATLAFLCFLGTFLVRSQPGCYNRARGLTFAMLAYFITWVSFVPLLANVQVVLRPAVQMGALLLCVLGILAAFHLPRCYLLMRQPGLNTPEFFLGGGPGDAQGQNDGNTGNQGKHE
The assay can be described thus: Ca2+ mobilization, mutated human receptor. In kind it is cell-based. The following applies: aspartame 10mM, neotame 1mM, sucralose 2 mM; compared with hTas1R2/hTas1R3. In outline:
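HEK293E cells grown at 37°C in Opti-MEM with 5% FBS and seeded at 50,000/well. Cells co-lipofected with Tas1R plasmids and Gα16-gust44 (0.06 μg each per well); medium changed at 20 h, assayed 24 h later. Cells loaded 1 h with Fluo-4 AM in HEPES-buffered HBSS. Tastant added at 30 s; fluorescence (ex 488/em 525 nm) read every 2 s for 150 s more. ΔF/F normalised to human receptor maximal sucralose response; mean ± SEM, three independent experiments.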
(Calcium assays in cells follow changes in intracellular calcium, usually with a dye or a luminescent sensor.)

In a further assay the target is T2, hTas1R2/smTas1R3 (Homo sapiens, UniProt Q8TE23).
T2 sequence (Q8TE23 20-839): T1 sequence (Q8TE23 20-839 S40T) with T21S
The assay can be described thus: Ca2+ mobilization, mismatched receptor. The class given is cell-based, human/squirrel monkey. The following applies: aspartame 10mM, neotame 1mM, sucralose 2 mM, D-tryptophan 5mM, sucrose 150mM; vs control / wild type human receptor. In outline:
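Transfected HEK293E cells (50,000/well; 0.06 μg Tas1R plasmid and 0.06 μg Gα16-gust44 per well) were medium-changed at 20 h, then loaded after 24 h with 3 μM Fluo-4 AM in HBSS/20 mM HEPES for 1 h. Tastant added 30 s into scan; fluorescence (ex 488/em 525 nm) read every 2 s for 150 s. ΔF/F normalized to the hTas1R2/hTas1R3 sucralose response; three independent experiments; unpaired t test.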

As to `COC(=O)[C@H](Cc1ccccc1)NC(=O)[C@@H](N)CC(=O)O` [aspartame, L-α-aspartly-L-phenylalanine methyl ester] (H-Asp-Phe-OMe), the entries for the “calcium response to sweetener” value at hTas1R2:S40T+hTas1R3 and on hTas1R2/smTas1R3 were “abolished” and “able to respond; also recorded: reduced responses”, respectively.
Take `COC(=O)[C@H](Cc1ccccc1)NC(=O)[C@H](CC(=O)O)NCCC(C)(C)C` [neotame]: the “calcium response to sweetener” value on hTas1R2:S40T+hTas1R3 is “did not affect significantly”; on hTas1R2/smTas1R3 it was “able to respond”.
For `OC[C@H]1O[C@H](O[C@]2(CCl)O[C@H](CCl)[C@@H](O)[C@@H]2O)[C@H](O)[C@@H](O)[C@H]1Cl` [sucralose], the results for the “calcium response to sweetener” value at hTas1R2:S40T+hTas1R3 and on hTas1R2/smTas1R3 were “significantly reduced” and “reduced responses”, respectively.
